According to ChEMBL document CHEMBL1955811, “Inhibition of colony-stimulating-factor-1 signaling in vivo with the orally bioavailable cFMS kinase inhibitor GW2580” (Proc Natl Acad Sci U S A, 2005):
pIC50: −log10 of the molar value. The source made the active and inactive calls. The calls are words filed in the database; no cut-off is given here.

What was measured:
[1] = system: Monocyte; assay: Inhibition of CSF-1-stimulated growth of freshly isolated human monocytes at 1 uM preincubated for 30 mins before inducer addition measured after 5 days by WST-1 method; format: functional; conditions: read-out: GI
[2] = system: Mus musculus; assay: Inhibition of LPS-stimulated TNF production in CSF-1 primed mouse at 20 to 80 mg/kg, po administered 4.5 hr before LPS challenge and CSF-1 priming measured […] after LPS challenge; format: functional, organism-based
[3] = system: Macrophage; assay: Effect on LPS-induced TNF production in CSF-1-stimulated human macrophages at 0.03906 to 20 uM preincubated for 30 mins before LPS stimulation measured after 20 hrs by ELISA; format: functional, cell-based
[4] = system: NFS-60; assay: Antitumor activity in mouse M-NFS-60 cells allografted in CD-1 nude mouse assessed as inhibition of tumor cell growth in peritoneal cavity at 80 mg/kg, po BID starting 1 hr before challenge for 4 days measured after 4 days; format: functional, organism-based; design: dose 80 mg/kg
Outline: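 CD-1 nude female mice (22-26 g); 1 × 10^7 M-NFS-60 cells in PBS injected i.p. Oral dosing b.i.d. at 20 and 80 mg/kg as a suspension in 0.5% hydroxypropylmethylcellulose/0.1% Tween 80 (0.2 ml per mouse), starting 1 h before cell injection. Peritoneal cells recovered by cold PBS-heparin lavage on day 4 and counted by hemocytometer after crystal violet dilution. Mean ± SEM; Dunnett's test.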

[5] = system: Mus musculus; assay: Inhibition of LPS-stimulated IL-6 production in mouse at 40 mg/kg, po administered 0.5 hr before LPS challenge measured […] after LPS challenge; format: functional
[6] = system: Monocyte; assay: Effect on LPS-induced IL-6 production in human monocytes at 0.03906 to 20 uM preincubated for 30 mins before LPS stimulation measured after 20 hrs by ELISA; format: functional, cell-based
[7] = target: Proto-oncogene tyrosine-protein kinase LCK (Mus musculus, UniProt P06240); assay: Inhibition of mouse LCK
[8] = system: Mus musculus; assay: Inhibition of thioglycolate-induced macrophage influx into peritoneal cavity in mouse at 20 mg/kg, po BID administered 7 days before and 4 days after thioglycolate challenge; format: functional
Outline: (§1)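 Female C3H/HEN mice (22-26 g) were dosed orally with compound suspended in 0.5% hydroxypropylmethylcellulose/0.1% Tween 80 (0.2 ml per mouse). Thioglycolate (1.5 ml) was injected i.p. on day 0. On day 4, the peritoneum was lavaged with 5 ml cold PBS containing 40 units/ml heparin, and cells were counted by hemocytometer in 0.1% crystal violet. Data are mean ± SEM; Dunnett's test.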

[9] = target: Protein kinase C alpha type (Homo sapiens, UniProt P17252); assay: Inhibition of human PKCa catalytic domain after by scintillation counting
Outline: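 Catalytic domains of the human kinases were expressed, isolated and assayed with ATP and the appropriate substrate. Compound was tested as a 10- to 12-point dose-response up to a maximal 20 μM.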

[10] = system: Mus musculus; assay: Inhibition of LPS-stimulated TNF production in mouse at 40 mg/kg, po administered 4.5 hr before LPS challenge measured […] after LPS challenge; format: functional
[11] = system: Osteoclast; assay: Inhibition of human osteoclast degradation of bone assessed as reduction in 23C6(+) cells with more than 3 nuclei per cm2 of bone at 3 uM after 3 days by immunocytochemistry (reference value: 854 +/- 122 cells/cm2 of bone); format: functional
[12] = species: Rattus norvegicus; assay: Inhibition of PTH-induced Wistar rat fetal long bone degradation assessed as labeled 45Ca release in to media at 1 to 10 uM after 48 hrs by liquid scintillation spectrometry; format: functional
Outline: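 Fetal rat long bones preloaded with 45CaCl2 and incubated for 24 h. PTH and compound then added; release of labelled calcium into the medium measured 48 h later.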

[13] = system: Osteoclast; assay: Inhibition of human osteoclast degradation of bone assessed as reduction in 23C6(+) cells with more than 3 nuclei per cm2 of bone at 10 uM after 3 days by immunocytochemistry (reference value: 854 +/- 122 cells/cm2 of bone); format: functional
[14] = system: Mus musculus; assay: Inhibition of LPS-stimulated TNF production in CSF-1 primed mouse at 40 mg/kg, po administered 4.5 hr before LPS challenge and CSF-1 priming measured […] after LPS challenge; format: functional
[15] = species: Rattus norvegicus; assay: Inhibition of PTH-induced Wistar rat calvarial bone degradation assessed as reduction in DPPD level in media at 0.1 uM after 48 hrs; format: functional
Outline: (§2)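 Rat calvaria incubated with PTH plus compound for two consecutive 48-h periods. Medium from the second period assayed for deoxypyridinoline crosslinks (DPPD).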

[16] = system: Mus musculus; assay: Inhibition of LPS-stimulated IL-6 production in CSF-1 primed mouse at 40 mg/kg, po administered 4.5 hr before LPS challenge and CSF-1 priming measured […] after LPS challenge; format: functional
[17] = system: Mus musculus; assay: Inhibition of LPS-stimulated TNF production in mouse at 40 mg/kg, po administered 0.5 hr before LPS challenge measured […] after LPS challenge; format: functional
[18] = system: Osteoclast; assay: Inhibition of human osteoclast attachment to plastic surface assessed cells per cm2 of plastic at 3 uM after 3 days by immunocytochemistry (reference value: 9723 +/- 1380 cells/cm2 of plastic); format: functional
Outline: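 Human PBMCs from a healthy volunteer (5 × 10^5 cells in MEM/10% FCS) were seeded on plastic coverslips with RANKL and CSF-1 (30 ng/ml each) for 10 days, with medium changed every 3 days. Compound was added on day 10 (0.1% DMSO final). On day 13, total cells on the coverslips were counted by immunocytochemistry. Data are mean ± SEM.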

[19] = system: NFS-60; assay: Growth inhibition of CSF1-stimulated mouse M-NFS-60 cells at 0.7 uM after 3 days by spectrophotometry; format: functional
[20] = species: Rattus norvegicus; assay: Inhibition of PTH-induced Wistar rat calvarial bone degradation assessed as reduction in DPPD level in media at 1 to 100 uM after 48 hrs; format: functional; outline: as §2
[21] = system: Osteoclast; assay: Inhibition of human osteoclast degradation of bone assessed as reduction in actin ring formation per cm2 of bone at 3 uM after 3 days by immunocytochemistry (reference value: 1546 +/- 232 /cm2 of bone); format: functional
[22] = Protein binding in cell-culture media with 10% fetal calf serum at 3 uM; format: ADME, cell-free, Bos taurus; conditions: cattle, read-out: PB (converted)
Outline: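 Compound at 3 μM was added to triplicate samples and incubated 1 h at 37°C. Samples were centrifuged through a 30,000-MW filter (1,500 × g, 15 min, 4°C). Percent bound was calculated from compound concentrations in the filtrate and retentate.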

[23] = system: Mus musculus; assay: Inhibition of thioglycolate-induced macrophage influx into peritoneal cavity in mouse at 20 to 80 mg/kg, po BID; format: functional, organism-based; conditions: TDE = time-dependent effect; outline: as §1
[24] = system: HFF; assay: Growth inhibition of serum-stimulated HFF after 3 days by spectrophotometry; format: cell-based; conditions: Homo sapiens, 72 h
Outline: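 Cells cultured so that added serum or growth factor gave linear growth. Compound tested as a 10- to 12-point dose-response with a top concentration of 20 μM.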

Sequence of Proto-oncogene tyrosine-protein kinase LCK (P06240 whole entry): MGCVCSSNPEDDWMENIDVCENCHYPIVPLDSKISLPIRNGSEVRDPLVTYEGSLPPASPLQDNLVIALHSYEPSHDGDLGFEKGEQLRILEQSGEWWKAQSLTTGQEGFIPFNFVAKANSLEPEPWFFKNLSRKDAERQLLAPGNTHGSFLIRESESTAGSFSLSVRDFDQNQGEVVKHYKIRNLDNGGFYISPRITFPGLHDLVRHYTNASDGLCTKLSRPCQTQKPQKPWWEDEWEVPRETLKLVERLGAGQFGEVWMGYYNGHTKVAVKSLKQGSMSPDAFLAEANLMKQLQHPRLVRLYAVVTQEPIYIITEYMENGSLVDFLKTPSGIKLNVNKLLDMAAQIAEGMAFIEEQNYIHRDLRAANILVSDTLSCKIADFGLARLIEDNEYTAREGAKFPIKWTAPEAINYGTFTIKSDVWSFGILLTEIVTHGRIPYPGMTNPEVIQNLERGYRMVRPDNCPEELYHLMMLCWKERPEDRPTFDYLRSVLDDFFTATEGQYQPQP

What does the source list for COc1ccc(COc2ccc(Cc3cnc(N)nc3N)cc2OC)cc1 [GW632580X]?
inhibition of growth at 1 µM [1]: 100%; inhibition [2]: Active; Activity [3]: inactive; growth inhibition (GI) [4]: Active; inhibition in vivo at 40 mg/kg [5]: 20%; Activity [6]: inactive; pIC50 [7]: < 5.00; inhibition in vivo at 20 mg/kg [8]: 8%; pIC50 [9]: < 4.89; inhibition in vivo at 40 mg/kg [10]: 42%; Activity [11]: 120 /cm2; inhibition [12]: Active; Activity [13]: 34 /cm2; inhibition in vivo at 40 mg/kg [14]: 58%; inhibition [15]: 80%; inhibition in vivo at 40 mg/kg [16]: 49%; inhibition in vivo at 40 mg/kg [17]: 68%; Activity [18]: 3369 /cm2; growth inhibition (GI) [19]: Active; inhibition [20]: Active; Activity [21]: 148 /cm2; fraction unbound at 3 µM [22]: 0.76; inhibition [23]: tde; pIC50 [24]: < 4.52
